# How the values were obtained:
# Mus musculus [1] = assay: Compound was evaluated for the anticancer activity against P388 lymphocytic leukemia in vivo in mouse at a dosage of 200 mg/kg. The survivals were reported.; format: functional
# Mus musculus [2] = assay: Compound was evaluated for the anticancer activity against P388 lymphocytic leukemia in vivo in mouse at a dosage of 100 mg/kg and percent treated/control was reported; format: functional
# [3] = Compound was evaluated for its cytotoxic activity in vitro KB cell culture system derived from human epidermoid carcinoma; format: functional; conditions: read-out: ED50 (the source's name)
# Mus musculus [4] = assay: Compound was evaluated for the anticancer activity against P388 lymphocytic leukemia in vivo in mouse at a dosage of 400 mg/kg and percent treated/control was reported; format: functional
# Mus musculus [5] = assay: Compound was evaluated for the anticancer activity against P388 lymphocytic leukemia in vivo in mouse at a dosage of 400 mg/kg. The survivals were reported.; format: functional
# Mus musculus [6] = assay: Compound was evaluated for the anticancer activity against P388 lymphocytic leukemia in vivo in mouse at a dosage of 400 mg/kg and the weight difference was measured.; format: functional
# Mus musculus [7] = assay: Compound was evaluated for the anticancer activity against P388 lymphocytic leukemia in vivo in mouse at a dosage of 100 mg/kg and the weight difference was measured.; format: functional
# Mus musculus [8] = assay: Compound was evaluated for the anticancer activity against P388 lymphocytic leukemia in vivo in mouse at a dosage of 200 mg/kg and the weight difference was measured.; format: functional
# Mus musculus [9] = assay: Compound was evaluated for the anticancer activity against P388 lymphocytic leukemia in vivo in mouse at a dosage of 100 mg/kg. The survivals were reported.; format: functional
# Mus musculus [10] = assay: Compound was evaluated for the anticancer activity against P388 lymphocytic leukemia in vivo in mouse at a dosage of 200 mg/kg and percent treated/control was reported; format: functional
# Mus musculus [11] = assay: Compound was evaluated for the anticancer activity against P388 lymphocytic leukemia in vivo in mouse at a dosage of 12.5 mg/kg. The survivals were reported.; format: functional
# Mus musculus [12] = assay: Compound was evaluated for the anticancer activity against P388 lymphocytic leukemia in vivo in mouse at a dosage of 50 mg/kg, survivals were reported.; format: functional
# Mus musculus [13] = assay: Compound was evaluated for the anticancer activity against P388 lymphocytic leukemia in vivo in mouse at a dosage of 50 mg/kg and the weight difference was measured.; format: functional
# Mus musculus [14] = assay: Compound was evaluated for the anticancer activity against P388 lymphocytic leukemia in vivo in mouse at a dosage of 50 mg/kg and percent treated/control was reported; format: functional
# Mus musculus [15] = assay: Compound was evaluated for the anticancer activity against P388 lymphocytic leukemia in vivo in mouse at a dosage of 25 mg/kg and percent treated/control was reported; format: functional
# Mus musculus [16] = assay: Compound was evaluated for the anticancer activity against P388 lymphocytic leukemia in vivo in mouse at a dosage of 12.5 mg/kg and percent treated/control was reported; format: functional
# Mus musculus [17] = assay: Compound was evaluated for the anticancer activity against P388 lymphocytic leukemia in vivo in mouse at a dosage of 25 mg/kg and the weight difference was measured.; format: functional
# Mus musculus [18] = assay: Compound was evaluated for the anticancer activity against P388 lymphocytic leukemia in vivo in mouse at a dosage of 25 mg/kg. The survivals were reported.; format: functional
# Mus musculus [19] = assay: Compound was evaluated for the anticancer activity against P388 lymphocytic leukemia in vivo in mouse at a dosage of 12.5 mg/kg and the weight difference was measured.; format: functional
# L1210 = assay: Activity against L1210 was reported.; format: functional, Mus musculus
# Mus musculus [20] = assay: Compound was evaluated for the anticancer activity against P388 lymphocytic leukemia in vivo in mouse at a dosage of 200 mg/kg, survivals were reported.; format: functional
# Mus musculus [21] = assay: Compound was evaluated for the anticancer activity against P388 lymphocytic leukemia in vivo in mouse at a dosage of 100 mg/kg; format: functional
# Mus musculus [22] = assay: Compound was evaluated for the anticancer activity against P388 lymphocytic leukemia in vivo in mouse at a dosage of 50 mg/kg. The survivals were reported.; format: functional
# [23] = Compound was evaluated for its cytotoxic activity in vitro KB cell culture system; format: functional; conditions: Homo sapiens, read-out: ED50 (the source's name)
# How it was run: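 Cytotoxicity was measured in cultured KB human cancer cells and reported as ED50 values.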
# Mus musculus [24] = assay: Compound was evaluated for the anticancer activity against M5076 sarcoma in vivo in mouse at a dosage of 12.5 mg/kg and percent treated/control was reported; format: functional
# Mus musculus [25] = assay: Compound was evaluated for the anticancer activity against M5076 sarcoma in vivo in mouse at a dosage of 6.25 mg/kg, survivals were reported.; format: functional
# Mus musculus [26] = assay: Compound was evaluated for the anticancer activity against M5076 sarcoma in vivo in mouse at a dosage of 6.25 mg/kg and the weight difference was measured.; format: functional
# Mus musculus [27] = assay: Compound was evaluated for the anticancer activity against M5076 sarcoma in vivo in mouse at a dosage of 12.5 mg/kg, survivals were reported.; format: functional
# Mus musculus [28] = assay: Compound was evaluated for the anticancer activity against M5076 sarcoma in vivo in mouse at a dosage of 200 mg/kg and the weight difference was measured.; format: functional
# Mus musculus [29] = assay: Compound was evaluated for the anticancer activity against M5076 sarcoma in vivo in mouse at a dosage of 12.5 mg/kg; format: functional
# Mus musculus [30] = assay: Compound was evaluated for the anticancer activity against M5076 sarcoma in vivo in mouse at a dosage of 100 mg/kg and the weight difference was measured.; format: functional
# Mus musculus [31] = assay: Compound was evaluated for the anticancer activity against M5076 sarcoma in vivo in mouse at a dosage of 6.25 mg/kg and percent treated/control was reported; format: functional
# Mus musculus [32] = assay: Compound was evaluated for the anticancer activity against M5076 sarcoma in vivo in mouse at a dosage of 50 mg/kg and the weight difference was measured.; format: functional
# Mus musculus [33] = assay: Compound was evaluated for the anticancer activity against M5076 sarcoma in mouse at a dosage of 400 mg/kg, survivals were reported; format: functional
# Mus musculus [34] = assay: Compound was evaluated for the anticancer activity against M5076 sarcoma in vivo in mouse at a dosage of 50 mg/kg and percent treated/control was reported; format: functional
# Mus musculus [35] = assay: Compound was evaluated for the anticancer activity against M5076 sarcoma in vivo in mouse at a dosage of 100 mg/kg and percent treated/control was reported; format: functional
# Mus musculus [36] = assay: Compound was evaluated for the anticancer activity against M5076 sarcoma in vivo in mouse at a dosage of 25 mg/kg, survivals were reported.; format: functional
# Mus musculus [37] = assay: Compound was evaluated for the anticancer activity against M5076 sarcoma in vivo in mouse at a dosage of 100 mg/kg, survivals were reported; format: functional
# Mus musculus [38] = assay: Compound was evaluated for the anticancer activity against M5076 sarcoma in vivo in mouse at a dosage of 50 mg/kg, survivals were reported.; format: functional
# Mus musculus [39] = assay: Compound was evaluated for the anticancer activity against M5076 sarcoma in vivo in mouse at a dosage of 25 mg/kg and percent treated/control was reported; format: functional
# Mus musculus [40] = assay: Compound was evaluated for the anticancer activity against M5076 sarcoma in vivo in mouse at a dosage of 25 mg/kg and the weight difference was measured.; format: functional
# Mus musculus [41] = assay: Compound was evaluated for the anticancer activity against M5076 sarcoma in vivo in mouse at a dosage of 200 mg/kg, survivals were reported; format: functional
smiles,measurement,setting,value
COc1cc2c[n+](C)c3c(c2cc1OC)Cc1c-3ccc(O)c1OC.[Cl-],Survival,Mus musculus [1],6
same,T/C,Mus musculus [2],116%
same,EC50,[3],0.4 µg/mL
same,T/C,Mus musculus [4],137%
same,Survival,Mus musculus [5],6
same,Weight change,Mus musculus [6],-1.5
same,Weight change,Mus musculus [7],0.2
same,Weight change,Mus musculus [8],-0.2
same,Survival,Mus musculus [9],6
same,T/C,Mus musculus [10],134%
COc1cc2c(cc1O)Cc1c-2[n+](C)cc2cc(OC)c(OC)cc12.[Cl-],Survival,Mus musculus [11],5
same,EC50,[3],0.03 µg/mL
same,Survival,Mus musculus [12],6
same,Weight difference,Mus musculus [13],-0.4
same,T/C,Mus musculus [14],149%
same,T/C,Mus musculus [15],138%
same,T/C,Mus musculus [16],130%
same,Weight difference,Mus musculus [17],-0.1
same,Survival,Mus musculus [18],6
same,Weight difference,Mus musculus [19],0.1
COc1cc2c[n+](C)c3c(c2cc1OC)Cc1c-3ccc(OS(C)(=O)=O)c1OC.[Cl-],EC50,[3],0.1 µg/mL
COc1cc2c[n+](C)c3c4cc5c(cc4ccc3c2cc1OC)OCO5.[Cl-] [NITIDINE CHLORIDE],T/C,L1210,136
COc1cc2c[n+](C)c3c(c2cc1OC)Cc1cc(OS(C)(=O)=O)c(OC)cc1-3.[Cl-],T/C,Mus musculus [2],137%
same,Survival,Mus musculus [20],5
same,Survival,Mus musculus [21],6
same,EC50,[3],0.01 µg/mL
same,Survival,Mus musculus [22],6
same,Weight difference,Mus musculus [13],-0.6
same,T/C,Mus musculus [14],136%
same,T/C,Mus musculus [15],128%
same,Weight difference,Mus musculus [7],-2.1
same,Weight difference,Mus musculus [17],-1.3
same,Weight difference,Mus musculus [8],-3.6
same,T/C,Mus musculus [10],145%
same,Survival,Mus musculus [18],6
COc1cc2cc(-c3ccc4c(c3)OCO4)[n+](C)cc2cc1OC.[Cl-],EC50,[23],0.005 µg/mL
COc1cc2cc(-c3ccc(OC(C)C)c(OC)c3)[n+](C)cc2cc1OC.[Cl-],EC50,[3],> 100 µg/mL
COc1cc2c[n+](C)c3c(c2cc1OC)Cc1cc2c(cc1-3)OCO2.[Cl-],T/C,Mus musculus [24],109%
same,Survival,Mus musculus [25],10
same,Weight difference,Mus musculus [26],-0.8
same,Survival,Mus musculus [27],10
same,Weight difference,Mus musculus [28],-7.2
same,Weight difference,Mus musculus [29],-0.2
same,Weight difference,Mus musculus [30],-4.4
same,T/C,Mus musculus [31],115%
same,Weight difference,Mus musculus [32],-2
same,Survival,Mus musculus [33],0
same,T/C,Mus musculus [34],107%
same,T/C,Mus musculus [35],137%
same,Survival,Mus musculus [36],10
same,Survival,Mus musculus [37],9
same,Survival,Mus musculus [38],9
same,T/C,Mus musculus [39],113%
same,Weight difference,Mus musculus [40],-0.3
same,Survival,Mus musculus [41],6

# From ChEMBL document CHEMBL1122912, “Synthesis and antitumor activity of structural analogues of the anticancer benzophenanthridine alkaloid fagaronine chloride” (1985)
